# High-throughput results deposited in PubChem by several laboratories.
# Hits are enriched below; roughly 2.4% of the tested compounds scored in any of these assays.
# SIAE inh – inhibitors of human sialic acid acetylesterase SIAE. SIAE FP-Rh probe binding, fluorescence polarization. inhibition, % at 9.66 µM. 0.69% of 370,000 active;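 active = inhibition above a cutoff: mean of compounds within the control limits plus 3 SD of those, cut at about 17% in these data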;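 note: 0% = plate median of compound wells and 100% = probe without SIAE protein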
# Apaf-1 inh – inhibitors of human Apaf-1 apoptosome | reconstituted apoptosome caspase-3 activity, DEVD-Rh110 fluorescence | inhibition, % at 20 µM | O14727 | 0.71% of 330,000 active | AID 489030; active = inhibition of at least 40% at 20 µM;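 note: plate controls were DMSO wells for no effect and DEVD-CHO caspase inhibitor wells for full effect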
#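 System: reconstituted apoptosome with Apaf-1, cytochrome c, caspase-9, procaspase-3, dATP; Signal: Rh110 fluorescence intensity; Schedule: 30 min compound preincubation, 50 min activation, room temperature; Reagent: cytochrome c trigger plus (Z-DEVD)2-Rh110 caspase-3 substrate.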
# PAD4 inh – inhibitors of human PAD4 | Q9UM07 | 0.41% of 330,000 active | AID 485272 | inhibition, % at 6.36 µM | recombinant PAD4, RCA probe fluorescence polarization;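 active = percent inhibition above a cutoff equal to the mean of all tested compounds plus 3 SD, cut at about 15% in these data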;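 note: 0% = PAD4 with RCA probe and DMSO and 100% = probe without PAD4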
# Target sequence (Q9UM07 whole entry, looked up): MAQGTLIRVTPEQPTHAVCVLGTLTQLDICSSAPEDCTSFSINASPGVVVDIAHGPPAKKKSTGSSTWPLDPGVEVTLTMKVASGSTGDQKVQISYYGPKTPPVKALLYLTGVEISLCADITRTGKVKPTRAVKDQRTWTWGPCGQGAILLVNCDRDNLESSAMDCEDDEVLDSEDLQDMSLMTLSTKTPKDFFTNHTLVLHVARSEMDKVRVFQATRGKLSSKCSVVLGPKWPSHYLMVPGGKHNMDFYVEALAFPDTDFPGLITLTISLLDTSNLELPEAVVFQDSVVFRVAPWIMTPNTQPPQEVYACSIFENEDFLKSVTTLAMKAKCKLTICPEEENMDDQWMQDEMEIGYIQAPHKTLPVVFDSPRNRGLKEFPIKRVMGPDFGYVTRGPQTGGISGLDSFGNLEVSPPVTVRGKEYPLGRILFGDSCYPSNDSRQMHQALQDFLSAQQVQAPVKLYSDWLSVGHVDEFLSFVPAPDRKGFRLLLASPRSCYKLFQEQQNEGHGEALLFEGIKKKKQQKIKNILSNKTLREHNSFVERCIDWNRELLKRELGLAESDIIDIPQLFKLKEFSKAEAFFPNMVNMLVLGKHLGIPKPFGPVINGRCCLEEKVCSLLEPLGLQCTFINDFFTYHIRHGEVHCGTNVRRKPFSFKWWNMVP
# TCR-CD3 inh – inhibitors of human TCR-CD3 interaction; AID 651800; 0.37% of 360,000 active; TAMRA-labeled TCR probe fluorescence, biochemical; inhibition, % at 9.4 µM; in the data active = inhibition above about 19%;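 note: recombinant mutant TCR 2C K166C tagged with TAMRA read by polarization; 0% = receptor in buffer alone and 100% = receptor with positive control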
# GSTO1 counter – GSTO1 inhibition, counter-screen for RBBP9 inhibitors. 1.1% of 300,000 active. inhibition, % at 5.96 µM. recombinant GSTO1, activity-based probe fluorescence polarization;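 active = inhibition above the campaign mean inhibition plus 3 SD, cut at about 35% in these data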;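 note: 0% = GSTO1-1 with DMSO and 100% = wells lacking GSTO1-1 enzyme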
# TDP2 absorb – blocks human TDP2 phosphodiesterase activity; 0.34% of 370,000 active; inhibition, % at 12.8 µM; recombinant TDP2, T5PNP hydrolysis, p-nitrophenol absorbance 415 nm; O95551;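 active = inhibition above the mean of all tested compounds plus 3 SD, set per campaign, cut at about 25% in these data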;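 note: 0% = DMSO with enzyme and 100% = buffer with substrate but no TDP2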
#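 Material: recombinant human TDP2; quantity: TDP2 enzyme at 120 nM final; medium: Tris-HCl pH 7.5 with MgCl2; compound: single concentration, 12.8 µM nominal, with 1% DMSO; incubation: 2 h enzyme incubation at 37 °C; signal: epi absorbance; measure: percent inhibition; benchmarks: high control without enzyme, low control DMSO plus TDP2; repeats: singlicate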
# SIAE inh conf – confirmation of human SIAE inhibitors; shares compounds with SIAE inh; AID 1117263; SIAE FP-Rh activity-based probe, fluorescence polarization; inhibition, % at 9.66 µM; 13% of 2,300 active;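 active = mean inhibition of the replicates above the hit cutoff set in the primary screen, cut at about 17% in these data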;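 note: 0% = SIAE with DMSO and probe and 100% = probe without SIAE; inhibitors lower polarization as more probe stays unbound to SIAE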
# Starred values were filed as active, the others as inactive; . = no result shown.
SMILES,SIAE inh,Apaf-1 inh,PAD4 inh,TCR-CD3 inh,GSTO1 counter,TDP2 absorb,SIAE inh conf
Cc1ccc(S(=O)(=O)NN2C(=O)c3ccccc3NC2C)cc1 (stereo not given),-3,-5,0,9,4,0,.
COc1ccc(C(NC(C)=O)c2cc(Cl)c3cccnc3c2O)cc1 (stereo not given),19*,-2,-3,-4,-4,-9,20*
C/C(=C/c1ccccc1)C(=O)N1CCN(c2ccccc2F)CC1,2,8,-5,-2,3,-18,.
CC(C)(C)Nc1nc(Oc2ccc(=O)[nH]n2)nc(N2CCOCC2)n1,1,5,-5,-4,3,-11,.
COc1cccc(NC(=O)N2CCCC2)c1,19*,-6,2,7,7,6,1
C[C@H](NC(=O)c1cc2c(cn1)[nH]c1ccccc12)C(=O)O,1,5,.,-6,.,1,.
O=S(=O)(O)c1cc(O)c2cc(Nc3ccccc3)ccc2c1,18*,.,.,19*,.,14,43*
O=C1C2C3C=CC(CC3)C2C(=O)N1c1cccc(Br)c1 (stereo not given),0,13,-4,3,4,-2,.
O=C(/C=C/c1ccccc1)NC(=S)Nc1ccccc1O,24*,8,6,10,-1,7,-3
COc1ccc(C[C@H]2CN3C(=NC[C@@H]3C(C)C)N2CCNC(=O)CCC2CCCCC2)cc1,2,26,-3,2,-4,-2,.
Nc1ccc(C(=O)N/N=C/c2cn(Cc3ccccc3F)c3ccccc23)cc1,20*,16,.,2,.,-4,10
Cc1ccc([N+](=O)[O-])cc1NC(=O)CSc1nncc2ccccc12,5,-5,-1,4,14,9,.
O=C(O)c1ccc(NCc2cccs2)cc1,18*,-10,-1,-2,2,-17,-2
CCN(CC)/C(=N/S(=O)(=O)c1ccc(C)cc1)c1ccccc1,0,-11,-1,-8,0,0,.
O=C(CCN1CCOCC1)N1CCCC(Nc2ccc(F)cc2)C1 (stereo not given),18*,-56,-1,7,-1,-7,-2
CCOC(=O)N1CCN(S(=O)(=O)c2ccc(C(=O)N(CCN(C)C)c3nc4ccc(CC)cc4s3)cc2)CC1,-1,4,0,4,0,-7,.
CC(=O)N1CCN(c2ccc(NC(=O)c3ccc(Cl)cc3)cc2)CC1,11,-11,-8,-6,6,0,.
O=C(NNC(=O)c1ccccc1O)c1ccc(S(=O)(=O)Nc2ccccc2F)cc1,6,18,1,13,15,3,.
CCc1ccccc1NC(=O)c1onc(C)c1Cl,32*,10,-6,3,2,8,-2
CCOC(=O)Cc1csc(NC(=O)CSc2nnc(-c3ccc(NS(=O)(=O)CC)cc3)o2)n1,-1,-18,3,-6,-7,11,.
COc1cccc(CN(C)S(=O)(=O)c2ccc3c(c2)OCCO3)c1,1,7,.,-7,.,4,.
CC1(C)CC(Nc2ccc(Nc3ccccc3)cc2)CC(C)(C)N1,20*,.,.,5,.,10,6
CCCc1cc(=O)[nH]c(SCC(=O)Nc2sccc2C#N)n1,17*,0,.,-7,.,17,3
Cc1cc(C(=O)O)ccc1N/C=C1\CCCC(C)C1=O (stereo not given),5,2,-5,-3,6,5,.
O=C(Nc1ccc(SC(F)F)cc1)C1CC(=O)N(Cc2ccccc2)C1 (stereo not given),-2,-8,1,-2,1,-10,.
SMILES,SIAE inh,Apaf-1 inh,PAD4 inh,TCR-CD3 inh,GSTO1 counter,TDP2 absorb,SIAE inh conf
CC1CCc2c(sc3ncnc(NCCN4CCOCC4)c23)C1 (stereo not given),1,12,2,-13,4,1,.
Cc1ccc(NC2=C([N+](=O)[O-])CS(=O)(=O)C2)cc1,1,2,-2,4,3,0,.
COc1ccc(NC(=O)Cn2c(=O)oc3cc(Cl)ccc32)c(OC)c1,17*,6,-4,7,-4,4,2
O=C(Nc1ccc(F)cc1)c1ccc(S(=O)(=O)NCC2CCCO2)cc1 (stereo not given),-6,-14,-7,2,4,5,.
CC(=O)c1cccc(N(CC(=O)NC2CCCC2)C(=O)CNC(=O)c2cccs2)c1,0,4,-5,3,11,-1,.
O=C1C=C(NC2CCCCC2)CCC1,-3,5,-2,1,5,0,.
O=C(O)COc1ccccc1/C=N/NC(=O)c1cc2ccccc2cc1O,48*,4,1,5,10,-7,53*
Nc1nnn(CC(=O)N/N=C/c2cn[nH]c2-c2ccccc2)n1,21*,-22,-1,-4,3,-23,0
CCCOc1ccc(OCCN2CCCC(C)C2)cc1 (stereo not given),20*,-15,-1,0,-2,15,7
COc1ccc(Cl)cc1Nc1nc(-c2sc(NC(=O)CC(C)C)nc2C)cs1,5,8,0,-8,0,8,.
O=C(Nc1ccc(F)cc1)Nc1cc(S(=O)(=O)N2CCOCC2)ccc1N1CCCC1,20*,-10,1,0,8,9,17*
O=C(CSc1nc2ccccc2c(=O)n1-c1ccc(F)cc1)Nc1ccc(Cl)c(S(=O)(=O)N2CCOCC2)c1,-58,-1,3,13,1,10,.
Cc1ccc(Nc2ccc(N)cc2S(=O)(=O)O)cc1,14,5,-1,0,23,1,.
CN(C)c1ccc(NC2=C([N+](=O)[O-])CS(=O)(=O)C2)cc1,18*,-17,-10,7,9,4,8
C[C@H](N)c1nnc(SCC(=O)c2ccc(Cl)cc2)o1,-5,-6,-5,0,2,-4,.
Cc1cnc(CNC(=O)CC2C(=O)NCCN2Cc2ccccc2F)cn1 (stereo not given),1,-14,2,5,2,1,.
O=C1c2ccccc2C(=O)N1CCSc1ncn[nH]1,1,-11,1,-1,5,3,.
C[C@H](CO)N1C[C@H](C)[C@@H](CN(C)S(=O)(=O)c2ccccc2)Oc2ccc(NC(=O)Nc3ccc4c(c3)OCO4)cc2C1=O,19*,21,0,8,.,12,2
CN(C)c1ccc(-c2csc(C(O)c3ccc(F)c(F)c3)n2)cc1 (stereo not given),17*,.,.,3,.,2,2
CN(c1cccnc1)c1ccc(NC(=O)CCc2c[nH]c3ccccc23)cc1Br,32*,.,.,-6,.,2,45*
CCOC(=O)C1=C(C)OC(N)=C(C#N)C1c1cc(SCC)oc1C (stereo not given),19*,-4,1,8,5,0,-8
O=C(O)c1ccccc1O,-4,-7,-9,3,4,4,.
